Measured values pooled from the literature.
Protocols differ between the studies behind these lines.
HTR1A: 5-hydroxytryptamine receptor 1A (HTR1A, Homo sapiens, UniProt P08908)
Fibroblast growth factor 14: Fibroblast growth factor 14 (Homo sapiens, UniProt Q92915)
TAOK2: Serine/threonine-protein kinase TAO2 (TAOK2, Homo sapiens, UniProt Q9UL54)

SMILES | target | assay | conditions | endpoint | value
CC(=O)ON=C1C=CC(=C(C#N)c2ccccc2)C=C1 | Casein kinase I isoform epsilon (CSNK1E, Homo sapiens, UniProt P49674) | enzyme activity, inhibitor, ADP detection | 2 µM | activity vs control | 77%
NC/C(=C\F)COc1cccc(Cn2c(=S)[nH]c(=O)c3[nH]cnc32)c1 | HTR1A | ligand displacement, radioligand | 10 µM | inhibition | < 50%
O=c1cc(-c2ccc([N+](=O)[O-])cc2)[nH]c2c(-c3ccc(Cl)cc3)c(Cc3ccccc3)nn12 | Fibroblast growth factor 14 | binding, SPR |  | koff | 0.00101 s⁻¹
CCCCC(=O)Nc1ccc(-c2ccc3ncn(CCC)c(=O)c3c2)cn1 | Mitogen-activated protein kinase kinase kinase 13 (MAP3K13, Homo sapiens, UniProt O43283) | binding, competition with immobilised ligand | 0.5 µM | remaining binding | 94%
Cc1nc(CSc2nc(-c3ccc(C(C)(C)C)cc3)n[nH]2)cs1 | Fibroblast growth factor 14 | thermal stability | 25 µM | ΔTm | 0.3 °C
Cc1cc(F)cc2c(CCC(=O)N[C@@H]3C(=O)NC[C@H]3O)c(-c3ccc(F)cc3)[nH]c12 | HTR1A | cell-free assay | 10 µM | inhibition | -8%
C1=C/COCc2cc(ccc2OCCN2CCCC2)Nc2nccc(n2)-c2cccc(c2)COC/1 | Death-associated protein kinase 3 (DAPK3, Homo sapiens, UniProt O43293) | binding | 0.1 µM | remaining binding | 53%
CCN1/C(=C/C(C)=O)Sc2ccc(F)cc21 | Nociceptin receptor (OPRL1, Homo sapiens, UniProt P41146) | ligand displacement, radioligand | 10 µM | inhibition | 0.04%
C#Cc1cc(-c2cc(Nc3nc(N[C@@H](C)c4ccc(F)cn4)ncc3Cl)n[nH]2)ccc1C=O | TAOK2 | enzyme activity, inhibitor | 0.2 µM | inhibition | 3.89%
COc1ccc2oc(-c3ccc4nc(N)oc4c3)c/c(=N\c3ccccc3NC(=O)CCN)c2c1 | Phosphatidylinositol 4-phosphate 3-kinase C2 domain-containing subunit alpha (PIK3C2A, Homo sapiens, UniProt O00443) | binding | 1 µM | remaining binding | 101%
Cc1cccc(NC(=O)Cn2cc(CO)c3ccccc32)c1 | Fibroblast growth factor 14 | binding, SPR |  | koff | 0.013 s⁻¹
Cc1cc(O)c(-c2ccc([C@@H](C)CN(C)C)cc2)c2c1[nH]c(=O)c1sccc12 | TAOK2 | enzyme activity, inhibitor | 0.1 µM | inhibition | -4.37%
